The source made the active and inactive calls.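 Rule for the calls, unless noted: active = fluorescence slope after compound addition differing from the mean of all screened samples at 99.7% confidence, in either direction; inactive = the rest.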
How the values were obtained:
[1] = inhibitors of TNFa-induced NFkB p65 translocation, primary screen, imaging, HUVEC, MLSMR starter and 10KST1 sets (AID 438;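 active = inhibition above 20% together with a positive visual image hit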;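 note: compound added about 3h40 before a 20 min TNFalpha stimulation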;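 for inhibition: signal is the nuclear over cytoplasmic p65 intensity ratio per well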); conditions: HUVEC TNFa-induced p65 nuclear translocation; cell count: measured here: nuclei count (cytotoxicity indicator), at 2.08 µM; inhibition: at 2 µM, stronger effect = higher value, 0% TNFa-plus-vehicle, 100% no-TNFa wells
[2] = inhibitors of mutant huntingtin aggregation, primary screen, imaging, exon1htt(103Q)mCFP cells, high-content imaging (AID 483;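 active = visual image review flags a hit and inhibition of aggregation exceeds 20%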;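 note: compound exposure lasted 3 days before fixation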;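 for nuclei count: percent of the per-plate median nuclei count of sample wells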); conditions: exon1htt(103Q)mCFP cell line, aggregate imaging, at 2 µM; inhibition of aggregation: stronger effect = higher value; nuclei count: measured here: cell count, toxicity
[3] = inhibitors of E-selectin induction by TNFa, primary screen, imaging, HUVEC, immunofluorescence, MLSMR starter and 10KST1 sets (AID 487;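 active = visually confirmed hit in the image check and inhibition above 20%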;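 for inhibition: signal is fraction of cell area covered by stained E-selectin grains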;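 for nuclei count: 100% = median nuclei count of all wells on the same plate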); conditions: HUVEC TNFalpha-induced E-selectin immunofluorescence imaging, at 2 µM; inhibition: stronger effect = higher value; nuclei count: measured here: cell number, toxicity
[4] = target: Voltage-gated potassium channel subunit beta-2 (Rattus norvegicus) (UniProt P62483); experiment: KvBeta enzyme negative modulators, primary screen, biochemical, NADPH fluorescence (AID 622;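 active = fluorescence slope higher than the sample average by over 3 SD, cut at about -0.22 in these data, passing the limit was not always enough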;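 note: slope of raw intensity against log time taken from 70 to 1610 s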); conditions: recombinant KvBeta, 4-cyanobenzaldehyde reduction, at 10 µM, stronger effect = higher value
[5] = target: Voltage-gated potassium channel subunit beta-2 (Rattus norvegicus) (UniProt P62483); experiment: KvBeta positive modulators, primary screen, biochemical, NADPH fluorescence (AID 623;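 active = NADPH fluorescence slope more negative than the mean of all samples by about 3 SD, 99.7% confidence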;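 note: fluorescence intensity change per second fitted from 20 to 320 s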); conditions: Recombinant KvBeta, NADPH fluorescence decrease slope, 10 min; at 10 µM; stronger effect = lower value
[6] = target: Alpha-2C adrenergic receptor (Homo sapiens) (UniProt P18825); experiment: modulators of alpha2C/GIRK thallium flux, primary screen, cell-based, HEK293 alpha2C/GIRK1/2 (AID 624); conditions: thallium flux BTC fluorescence, at 10 µM, actives lie on both sides;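 note: slope of fluorescence ratio to pre-addition baseline per second over 15 to 24 s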
[7] = inhibitors of larval lipid processing in zebrafish, primary screen, whole organism, PED6 fluorescence, gall bladder and intestine (AID 686;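 active = a full or partial loss of lipid-probe fluorescence in the fish gall bladder, intestine or both, judged by eye; inactive = no fluorescence loss, or compound toxic to the fish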;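 note: larvae 5 to 7 days old with five fish per well; signal comes from phospholipase A2 cleavage of quenched PED6 carried via bile; overnight exposure to compound and PED6 before scoring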); conditions: Zebrafish larvae PED6 lipid processing, fluorescence scoring; screened at 20 µM (by protocol)
Method in brief: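 Test system – live zebrafish larvae aged 5-7 days, whole organism · Buffer or medium – E3 fish medium · Reagent – quenched phospholipase substrate PED6, 100 nM final, ingested by larvae · Doses – 20 µM single dose · Incubation – overnight compound and PED6 incubation · Technique – visual fluorescence microscopy scoring of gall bladder, gut · Read-out basis – visual per-well fluorescence inhibition score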

[8] = inhibitors of Sendai virus-induced IRF3 signaling, primary screen, TLR/RLR signaling modifier project, cell-based, Sendai virus stimulus, luciferase, 10K MLSCN set (AID 602276;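 active = inhibition at or above 50% at 10 µM; inactive = inhibition below 50%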;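 note: firefly luciferase from ISG56 promoter only with Renilla not read in this screen; 0% = Sendai virus plus DMSO and 100% = medium plus DMSO without virus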); conditions: HEK293 RL24 IRF3 luciferase reporter, at 10 µM, stronger effect = higher value
[9] = inhibitors of poly I:C-induced TLR3 signaling, primary screen, cell-based, poly I:C stimulus, luciferase, 10K MLSCN set (AID 602277;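 active = inhibition of the reporter signal at or above 50%; inactive = inhibition below 50%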); conditions: HEK293-TLR3 RL24 IRF3 luciferase reporter, at 10 µM, stronger effect = higher value

Chain of Voltage-gated potassium channel subunit beta-2 (Rattus norvegicus) (P62483 whole entry, looked up): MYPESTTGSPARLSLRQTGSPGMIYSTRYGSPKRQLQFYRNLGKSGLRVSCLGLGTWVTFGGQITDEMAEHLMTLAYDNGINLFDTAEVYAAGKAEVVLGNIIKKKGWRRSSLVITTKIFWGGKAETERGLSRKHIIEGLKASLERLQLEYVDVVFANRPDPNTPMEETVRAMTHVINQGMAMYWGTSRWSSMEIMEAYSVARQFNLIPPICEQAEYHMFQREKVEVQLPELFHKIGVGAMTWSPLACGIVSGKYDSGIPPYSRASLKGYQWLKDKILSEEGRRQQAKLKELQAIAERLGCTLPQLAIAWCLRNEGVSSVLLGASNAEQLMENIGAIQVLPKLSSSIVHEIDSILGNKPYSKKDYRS
Chain of Alpha-2C adrenergic receptor (Homo sapiens) (P18825 whole entry, looked up): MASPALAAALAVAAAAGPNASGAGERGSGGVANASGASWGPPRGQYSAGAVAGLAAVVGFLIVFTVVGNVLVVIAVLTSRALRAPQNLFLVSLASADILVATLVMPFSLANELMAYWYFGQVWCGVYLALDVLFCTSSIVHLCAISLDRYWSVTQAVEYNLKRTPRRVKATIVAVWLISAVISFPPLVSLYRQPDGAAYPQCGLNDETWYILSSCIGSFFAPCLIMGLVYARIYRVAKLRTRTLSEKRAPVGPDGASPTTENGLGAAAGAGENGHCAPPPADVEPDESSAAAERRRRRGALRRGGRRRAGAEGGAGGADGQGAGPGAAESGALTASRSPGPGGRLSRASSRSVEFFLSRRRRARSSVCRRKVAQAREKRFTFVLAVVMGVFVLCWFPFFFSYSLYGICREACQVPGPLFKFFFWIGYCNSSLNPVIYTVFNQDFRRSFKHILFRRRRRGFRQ

Structure (SMILES)	cell count [1]	inhibition [1]	inhibition of aggregation [2]	nuclei count [2] [%]	inhibition [3]	nuclei count [3] [%]	fluorescence slope [4]	NADPH fluorescence slope [5]	slope [6]	outcome [7]	inhibition [8]	inhibition [9]
CC1(C)CC(=O)C(C=NC(CCC(N)=O)C(=O)O)=C(O)C1 (centres undefined)	520	-22.3% (inactive)	-15.6% (inactive)	113	54.4% (active)	93.1	-0.382 (inactive)	-1e-05 (inactive)	0.00504 (inactive)	inactive	13.3% (inactive)	13.8% (inactive)
CC(=O)Nc1nnc(SCC(=O)NCC2CCCO2)s1 (centres undefined)	415	6% (inactive)	-1.3% (inactive)	102	-123% (inactive)	110	-0.413 (inactive)	-3.1e-05 (inactive)	0.00542 (inactive)	inactive	-10.9% (inactive)	-9.89% (inactive)
CCOC(=O)c1ccc2[nH]c3c(c2c1)CCCCC3=O	681	-11% (inactive)	-12.9% (inactive)	106	32% (inactive)	96.5	-0.389 (inactive)	-5.3e-05 (inactive)	0.00399 (inactive)	inactive	-36.8% (inactive)	-77.8% (inactive)
O=C(O)COc1cccc(NC(=O)C2CCCO2)c1 (centres undefined)	308	-7% (inactive)	0.8% (inactive)	97.2	-14.3% (inactive)	90	-0.471 (inactive)	1.1e-05 (inactive)	0.00558 (inactive)	inactive	-6.85% (inactive)	-4.06% (inactive)
COc1ccc(NC(=O)Nc2ccccc2C)c(OC)c1	371	1.5% (inactive)	-3.2% (inactive)	107	-31.1% (inactive)	116	-0.379 (inactive)	-7.9e-05 (inactive)	0.00603 (inactive)	inactive	6.08% (inactive)	12.1% (inactive)
COc1cccc(CC(=O)Nn2c(C)nc3ccccc3c2=O)c1	375	10.5% (inactive)	-8.2% (inactive)	102	-2% (inactive)	115	-0.395 (inactive)	-6e-05 (inactive)	0.00573 (inactive)	inactive	-2.22% (inactive)	98% (active)
COc1ccc(S(=O)(=O)N2CCN(S(=O)(=O)c3ccc4c(c3)OCCO4)CC2)cc1C	377	4% (inactive)	-8.3% (inactive)	114	15.9% (inactive)	85	-0.223 (inactive)	-5.5e-05 (inactive)	0.00641 (inactive)	inactive	16.8% (inactive)	26.6% (inactive)
O=C(CN1CCC(n2nnc3ccccc32)CC1)Nc1ccc2c(c1)CCC2	643	-9.3% (inactive)	4.8% (inactive)	96.4	-27% (inactive)	107	-0.42 (inactive)	-4.8e-05 (inactive)	0.00413 (inactive)	inactive	16% (inactive)	19% (inactive)
CCOC(=O)n1c(=O)oc2cc(S(=O)(=O)N3CCCCC3)ccc21	419	14.8% (inactive)	-1% (inactive)	103	35.2% (inactive)	81.5	-0.294 (inactive)	-1.1e-05 (inactive)	0.00583 (inactive)	inactive	8.09% (inactive)	16.3% (inactive)
CN(Cc1ccc(-n2cccn2)cc1)C(=O)c1cnn2c1NC(c1ccco1)CC2C(F)(F)F (centres undefined)	326	9.3% (inactive)	-30.3% (inactive)	115	-100% (inactive)	120	-0.509 (inactive)	-4e-05 (inactive)	0.00457 (inactive)	inactive	8.13% (inactive)	5.75% (inactive)
CC(C)n1nnnc1SCC(=O)Nc1ccccc1N1CCOCC1	539	-8% (inactive)	-6.6% (inactive)	104	-38.2% (inactive)	112	-0.451 (inactive)	-6.8e-05 (inactive)	0.00614 (inactive)	inactive	10.2% (inactive)	11.6% (inactive)
COc1cccc(CN2C(=O)C3(C(C#N)=C(N)OC4=C3C(=O)CCC4)c3ccccc32)c1 (centres undefined)	352	-0.9% (inactive)	-11.5% (inactive)	94.1	-15.9% (inactive)	77.7	-0.414 (inactive)	-5.5e-05 (inactive)	0.00531 (inactive)	inactive	12.7% (inactive)	14.6% (inactive)
O=C(Cc1nc2ccccc2s1)c1ccc(O)cc1O	322	1.1% (inactive)	-15.5% (inactive)	88.3	-98.2% (inactive)	124	-0.391 (inactive)	-0.000109 (inactive)	0.00457 (inactive)	inactive	-33.1% (inactive)	-88.7% (inactive)
Cc1nc(-c2ccccc2)sc1C(N)=O	424	4.7% (inactive)	25.4% (inactive)	104	-40.1% (inactive)	117	-0.524 (inactive)	1.6e-05 (inactive)	0.0052 (inactive)	inactive	-21.5% (inactive)	-49.1% (inactive)
Cc1ccc(Cl)cc1N1CCN(C(=O)c2cn(C)c(=O)c3c2c2ccccc2n3C)CC1	270	-3.3% (inactive)	17.2% (inactive)	8	-33.6% (inactive)	114	-0.352 (inactive)	-2e-05 (inactive)	0.00673 (inactive)	inactive	16.1% (inactive)	28% (inactive)
Cc1c(CNCc2cccs2)c(C(=O)O)c(C)n1Cc1ccccc1	451	5.5% (inactive)	3.1% (inactive)	115	-30.9% (inactive)	101	-0.454 (inactive)	-7.6e-05 (inactive)	0.00618 (inactive)	inactive	18.8% (inactive)	17% (inactive)
COc1ccc(C(=O)NCCC(C)C)cc1S(=O)(=O)N1CCOCC1	229	-32.8% (inactive)	0.6% (inactive)	66.7	25.8% (inactive)	109	-0.355 (inactive)	6.5e-06 (inactive)	0.00454 (inactive)	inactive	17.2% (inactive)	19.8% (inactive)
CCC(=O)Nc1cc(Cl)ccc1N1CCN(C(=O)CC)CC1	376	2.1% (inactive)	16.1% (inactive)	102	-17.9% (inactive)	90.8	-0.465 (inactive)	-1.2e-05 (inactive)	0.00532 (inactive)	inactive	18.6% (inactive)	16.6% (inactive)
O=C(Nc1ccccc1Cl)c1c(F)c(F)c(F)c(F)c1F	407	5.5% (inactive)	2.9% (inactive)	103	-166% (inactive)	116	-0.479 (inactive)	-3e-05 (inactive)	0.00592 (inactive)	inactive	-7.6% (inactive)	-12.7% (inactive)
COc1ccc(C2C(C(=O)c3sc(C)nc3C)=C(O)C(=O)N2CCN(C)C)cc1 (centres undefined)	560	13.4% (inactive)	6.9% (inactive)	110	-15.4% (inactive)	123	-0.335 (inactive)	-6.7e-05 (inactive)	0.00568 (inactive)	inactive	10.9% (inactive)	9.69% (inactive)
O=C(Nc1cccc(OCC(=O)N2CCOCC2)c1)C1CCCCC1	428	4.9% (inactive)	5.7% (inactive)	95.1	-22.9% (inactive)	94.2	-0.471 (inactive)	-5.6e-05 (inactive)	0.0056 (inactive)	inactive	11.4% (inactive)	12.7% (inactive)
O=C1c2oc3ccccc3c(=O)c2C(c2cccnc2)N1Cc1ccco1 (centres undefined)	389	-2.7% (inactive)	-2.7% (inactive)	110	-107% (inactive)	111	-0.48 (inactive)	-3.2e-05 (inactive)	0.00687 (inactive)	inactive	-0.371% (inactive)	8.46% (inactive)
COc1cc(NC(=O)Nc2cccc(C(C)=O)c2)cc(OC)c1OC	674	-9.3% (inactive)	-22% (inactive)	99.7	-136% (inactive)	97.7	-0.438 (inactive)	-4.1e-05 (inactive)	0.00508 (inactive)	inactive	14% (inactive)	12.9% (inactive)
Cc1cccc(C)c1-n1nnnc1SCSc1nnnn1-c1c(C)cccc1C	409	7.5% (inactive)	-3.2% (inactive)	101	-231% (inactive)	116	-0.445 (inactive)	-2.4e-07 (inactive)	0.00806 (inactive)	inactive	4.69% (inactive)	15% (inactive)
CC(=O)NC(C)C(=O)OCc1ccc(Cl)cc1Cl (centres undefined)	478	-21.6% (inactive)	-3.7% (inactive)	74.8	-22.9% (inactive)	134	-0.467 (inactive)	-5.2e-05 (inactive)	0.00444 (inactive)	inactive	10.8% (inactive)	12.4% (inactive)
O=C(CSc1ncn[nH]1)NC1CC2CCC1C2 (centres undefined)	264	-16.8% (inactive)	17% (inactive)	80.8	56.4% (inactive)	53	-0.448 (inactive)	-3.5e-05 (inactive)	0.00492 (inactive)	inactive	2.17% (inactive)	7.86% (inactive)
O=C(Nc1ccc(NC(=O)C2CC2)cn1)c1ccccc1Cl	745	2.6% (inactive)	-13% (inactive)	104	-79% (inactive)	113	-0.316 (inactive)	-8e-07 (inactive)	0.00552 (inactive)	inactive	-65.9% (inactive)	-212% (inactive)
